Source: ChEMBL document CHEMBL5724801, “EUbOPEN Chemogenomics Library - Multiplex” (2024)
Where “and” joins values, the source holds several entries; their conditions need not be identical. Equal entries are not always repeated.

Test system: HEK-293T
Assay: Multiplex assay against HEK293T
Assay type: toxicity, cell-based
Conditions: human
Procedure, shortened: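 Four dyes were applied at seeding to live cells: Hoechst33342, BioTracker Green Microtubule Cytoskeleton Dye, MitoTracker Red and Annexin V Alexa Fluor 680. Imaging after compound addition used a CQ1 microscope at 37°C and 5% CO2. CellPathfinder machine-learning gating then sorted cells into Hoechst high-intensity objects or normal cells, normal cells into healthy, pyknosed or fragmented nuclei, and pyknosed cells into mitotic or apoptotic, with tubulin, mitochondrial-mass and membrane-permeability phenotypes given as per cents of healthy-nucleus cells.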

[1] = 12 h, 1 µM, compound concentration 1 uM
[2] = 12 h, 10 µM, compound concentration 10 uM
[3] = 24 h, 1 µM, compound concentration 1 uM
[4] = 24 h, 10 µM, compound concentration 10 uM
[5] = 48 h, 1 µM, compound concentration 1 uM
[6] = 48 h, 10 µM, compound concentration 10 uM

Cc1cc(-c2ccc3c(c2)CC[C@H]3N2CC3(CCN(C(=O)Cc4cn5cc(C)sc5n4)CC3)C2)ncn1 [PF-5190457]
Population Apoptotic (%) [1]: 36% and 47% | Population Fragmented Nuclei (%) [1]: 5% and 8% | Population Healthy Nuclei (%) [1]: 83% and 72% | Population Hoechst High Intensity Objects (%) [1]: 5% and 10% | Population Membrane Permeable-Phenotype (%) [1]: 0% | Population Mitochondria Different-Phenotype (%) [1]: 40% and 53% | Population Mitotic Cells (%) [1]: 63% and 52% | Population Normal (%) [1]: 94% and 89% | Population Pyknosed Nuclei (%) [1]: 11% and 19% | Population Tubulin-Different-Phenotype (%) [1]: 25% and 22% | Total Cell Count [1]: 418 and 258 | Population Apoptotic (%) [2]: 40% and 54% | Population Fragmented Nuclei (%) [2]: 9% and 3% | Population Healthy Nuclei (%) [2]: 75% and 80% | Population Hoechst High Intensity Objects (%) [2]: 11% and 8% | Population Membrane Permeable-Phenotype (%) [2]: 0% | Population Mitochondria Different-Phenotype (%) [2]: 53% and 70% | Population Mitotic Cells (%) [2]: 60% and 45% | Population Normal (%) [2]: 88% and 91% | Population Pyknosed Nuclei (%) [2]: 14% and 16% | Population Tubulin-Different-Phenotype (%) [2]: 37% and 40% | Total Cell Count [2]: 455 and 322 | Population Apoptotic (%) [3]: 21% and 45% | Population Fragmented Nuclei (%) [3]: 8% and 11% | Population Healthy Nuclei (%) [3]: 77% and 78% | Population Hoechst High Intensity Objects (%) [3]: 2% and 7% | Population Membrane Permeable-Phenotype (%) [3]: 0% and 1% | Population Mitochondria Different-Phenotype (%) [3]: 24% and 35% | Population Mitotic Cells (%) [3]: 78% and 54% | Population Normal (%) [3]: 97% and 92% | Population Pyknosed Nuclei (%) [3]: 13% and 9% | Population Tubulin-Different-Phenotype (%) [3]: 16% and 11% | Total Cell Count [3]: 549 and 352 | Population Apoptotic (%) [4]: 25% and 36% | Population Fragmented Nuclei (%) [4]: 10% and 5% | Population Healthy Nuclei (%) [4]: 75% and 81% | Population Hoechst High Intensity Objects (%) [4]: 5% and 6% | Population Membrane Permeable-Phenotype (%) [4]: 1% and 0% | Population Mitochondria Different-Phenotype (%) [4]: 28% and 51% | Population Mitotic Cells (%) [4]: 74% and 63% | Population Normal (%) [4]: 94% and 93% | Population Pyknosed Nuclei (%) [4]: 14% and 13% | Population Tubulin-Different-Phenotype (%) [4]: 30% and 23% | Total Cell Count [4]: 638 and 425 | Population Apoptotic (%) [5]: 25% and 39% | Population Fragmented Nuclei (%) [5]: 14% and 12% | Population Healthy Nuclei (%) [5]: 79% and 80% | Population Hoechst High Intensity Objects (%) [5]: 1% and 3% | Population Membrane Permeable-Phenotype (%) [5]: 1% | Population Mitochondria Different-Phenotype (%) [5]: 18% and 21% | Population Mitotic Cells (%) [5]: 74% and 60% | Population Normal (%) [5]: 98% and 96% | Population Pyknosed Nuclei (%) [5]: 5% and 6% | Population Tubulin-Different-Phenotype (%) [5]: 9% and 10% | Total Cell Count [5]: 873 and 531 | Population Apoptotic (%) [6]: 24% and 46% | Population Fragmented Nuclei (%) [6]: 14% and 13% | Population Healthy Nuclei (%) [6]: 77% and 78% | Population Hoechst High Intensity Objects (%) [6]: 2% and 4% | Population Membrane Permeable-Phenotype (%) [6]: 0% | Population Mitochondria Different-Phenotype (%) [6]: 27% and 32% | Population Mitotic Cells (%) [6]: 76% and 53% | Population Normal (%) [6]: 97% and 95% | Population Pyknosed Nuclei (%) [6]: 8% | Population Tubulin-Different-Phenotype (%) [6]: 20% | Total Cell Count [6]: 927 and 520

CN(C)CCOc1ccc(/C(=C(/CCCO)c2ccccc2)c2ccc(O)cc2)cc1
Population Apoptotic (%) [1]: 11.33% and 11.76% | Population Fragmented Nuclei (%) [1]: 1.07% and 2.99% | Population Hoechst High Intensity Objects (%) [1]: 0% | Population Membrane Permeable-Phenotype (%) [1]: 0.91% and 0% | Population Mitochondria Different-Phenotype (%) [1]: 37.73% and 15.38% | Population Mitotic Cells (%) [1]: 88.67% and 88.24% | Population Normal (%) [1]: 100% | Population Pyknosed Nuclei (%) [1]: 40.11% and 81.44% | Total Cell Count [1]: 374 and 167 | Population Apoptotic (%) [2]: 12.57% and 17.97% | Population Fragmented Nuclei (%) [2]: 0.31% and 2.14% | Population Hoechst High Intensity Objects (%) [2]: 0% | Population Membrane Permeable-Phenotype (%) [2]: 0% | Population Mitochondria Different-Phenotype (%) [2]: 37.01% and 22.22% | Population Mitotic Cells (%) [2]: 87.43% and 82.03% | Population Normal (%) [2]: 100% | Population Pyknosed Nuclei (%) [2]: 59.87% and 91.43% | Population Tubulin-Different-Phenotype (%) [2]: 44.09% and 66.67% | Total Cell Count [2]: 319 and 140 | Population Apoptotic (%) [3]: 20.61% and 15.97% | Population Fragmented Nuclei (%) [3]: 0.56% and 3.01% | Population Healthy Nuclei (%) [3]: 68.54% and 25.3% | Population Hoechst High Intensity Objects (%) [3]: 0.37% and 0% | Population Membrane Permeable-Phenotype (%) [3]: 1.09% and 2.38% | Population Mitochondria Different-Phenotype (%) [3]: 18.85% and 28.57% | Population Mitotic Cells (%) [3]: 79.39% and 84.03% | Population Normal (%) [3]: 99.63% and 100% | Population Pyknosed Nuclei (%) [3]: 30.9% and 71.69% | Population Tubulin-Different-Phenotype (%) [3]: 22.68% and 21.43% | Population Apoptotic (%) [4]: 44.56% and 45.71% | Population Fragmented Nuclei (%) [4]: 1.1% and 3.91% | Population Hoechst High Intensity Objects (%) [4]: 0% | Population Membrane Permeable-Phenotype (%) [4]: 1.19% and 5.56% | Population Mitochondria Different-Phenotype (%) [4]: 45.83% and 33.33% | Population Mitotic Cells (%) [4]: 55.44% and 54.29% | Population Normal (%) [4]: 100% | Population Pyknosed Nuclei (%) [4]: 52.88% and 82.03% | Population Tubulin-Different-Phenotype (%) [4]: 79.76% and 72.22% | Total Cell Count [4]: 365 and 128 | Population Apoptotic (%) [5]: 11.64% and 29.47% | Population Fragmented Nuclei (%) [5]: 1.39% and 0.98% | Population Healthy Nuclei (%) [5]: 85.94% and 52.45% | Population Hoechst High Intensity Objects (%) [5]: 0.26% and 0% | Population Membrane Permeable-Phenotype (%) [5]: 6.57% and 1.87% | Population Mitochondria Different-Phenotype (%) [5]: 21.52% and 41.12% | Population Mitotic Cells (%) [5]: 88.36% and 70.53% | Population Normal (%) [5]: 99.74% and 100% | Population Apoptotic (%) [6]: 39.36% and 66.67% | Population Fragmented Nuclei (%) [6]: 0.98% and 2.22% | Population Hoechst High Intensity Objects (%) [6]: 1.92% and 1.46% | Population Membrane Permeable-Phenotype (%) [6]: 1.57% and 0% | Population Mitochondria Different-Phenotype (%) [6]: 81.82% and 77.78% | Population Mitotic Cells (%) [6]: 60.64% and 33.33% | Population Normal (%) [6]: 98.08% and 98.54% | Population Pyknosed Nuclei (%) [6]: 36.72% and 77.78%

O=C(NCCO)c1cccc(-c2cc(Nc3ccc(OC(F)(F)F)cc3)ncn2)c1
Population Apoptotic (%) [1]: 27% and 40% | Population Fragmented Nuclei (%) [1]: 7% and 4% | Population Healthy Nuclei (%) [1]: 78% and 77% | Population Hoechst High Intensity Objects (%) [1]: 8% and 6% | Population Membrane Permeable-Phenotype (%) [1]: 0% | Population Mitochondria Different-Phenotype (%) [1]: 47% and 60% | Population Mitotic Cells (%) [1]: 72% and 59% | Population Normal (%) [1]: 91% and 93% | Population Pyknosed Nuclei (%) [1]: 13% and 17% | Population Tubulin-Different-Phenotype (%) [1]: 23% and 16% | Total Cell Count [1]: 409 and 262 | Population Apoptotic (%) [2]: 55% and 63% | Population Fragmented Nuclei (%) [2]: 6% and 5% | Population Healthy Nuclei (%) [2]: 76% and 73% | Population Hoechst High Intensity Objects (%) [2]: 10% and 12% | Population Membrane Permeable-Phenotype (%) [2]: 0% | Population Mitochondria Different-Phenotype (%) [2]: 69% and 74% | Population Mitotic Cells (%) [2]: 44% and 36% | Population Normal (%) [2]: 89% and 87% | Population Pyknosed Nuclei (%) [2]: 17% and 21% | Population Tubulin-Different-Phenotype (%) [2]: 49% and 26% | Total Cell Count [2]: 374 and 325 | Population Apoptotic (%) [3]: 26% and 41% | Population Fragmented Nuclei (%) [3]: 11% and 7% | Population Healthy Nuclei (%) [3]: 78% and 79% | Population Hoechst High Intensity Objects (%) [3]: 4% and 6% | Population Membrane Permeable-Phenotype (%) [3]: 0% | Population Mitochondria Different-Phenotype (%) [3]: 21% and 38% | Population Mitotic Cells (%) [3]: 73% and 58% | Population Normal (%) [3]: 95% and 93% | Population Pyknosed Nuclei (%) [3]: 10% and 13% | Population Tubulin-Different-Phenotype (%) [3]: 15% and 17% | Total Cell Count [3]: 538 and 331 | Population Apoptotic (%) [4]: 39% and 50% | Population Fragmented Nuclei (%) [4]: 5% and 6% | Population Healthy Nuclei (%) [4]: 80% and 77% | Population Hoechst High Intensity Objects (%) [4]: 7% and 14% | Population Membrane Permeable-Phenotype (%) [4]: 0% | Population Mitochondria Different-Phenotype (%) [4]: 61% and 56% | Population Mitotic Cells (%) [4]: 60% and 50% | Population Normal (%) [4]: 92% and 85% | Population Pyknosed Nuclei (%) [4]: 14% and 15% | Population Tubulin-Different-Phenotype (%) [4]: 38% and 22% | Total Cell Count [4]: 447 and 354 | Population Apoptotic (%) [5]: 17% and 37% | Population Fragmented Nuclei (%) [5]: 12% and 9% | Population Healthy Nuclei (%) [5]: 80% and 79% | Population Hoechst High Intensity Objects (%) [5]: 3% and 5% | Population Membrane Permeable-Phenotype (%) [5]: 2% and 0% | Population Mitochondria Different-Phenotype (%) [5]: 17% and 23% | Population Mitotic Cells (%) [5]: 82% and 62% | Population Normal (%) [5]: 96% and 94% | Population Pyknosed Nuclei (%) [5]: 7% and 10% | Population Tubulin-Different-Phenotype (%) [5]: 13% and 9% | Total Cell Count [5]: 897 and 476 | Population Apoptotic (%) [6]: 41% and 58% | Population Fragmented Nuclei (%) [6]: 10% and 16% | Population Healthy Nuclei (%) [6]: 79% and 72% | Population Hoechst High Intensity Objects (%) [6]: 8% and 17% | Population Membrane Permeable-Phenotype (%) [6]: 1% and 0% | Population Mitochondria Different-Phenotype (%) [6]: 36% | Population Mitotic Cells (%) [6]: 58% and 41% | Population Normal (%) [6]: 91% and 82% | Population Pyknosed Nuclei (%) [6]: 10% and 11% | Population Tubulin-Different-Phenotype (%) [6]: 18% and 13% | Total Cell Count [6]: 595 and 504
